A word on the EC50: it is the concentration needed to bring the measured effect to its halfway point. Broadly, the IC50 is the midpoint of a concentration-inhibition curve.

Here are results for 1 compound from ChEMBL document CHEMBL4130623, “Discovery of Highly Potent Pinanamine-Based Inhibitors against Amantadine- and Oseltamivir-Resistant Influenza A Viruses” (J Med Chem, 2018).

Data set [1] has as its system Influenza A virus. Put plainly: Antiviral activity against Influenza A virus (A/Guangzhou/GIRD/07/2009 (H1N1)) infected in MDCK cells assessed as reduction in virus-induced cytopathic effect after 48 hrs by microscopic analysis. It counts as functional, organism-based. Put shortly: (§1)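 MDCK monolayers (5×10^4 cells/well, grown 24 h) were rinsed twice, infected with 100 TCID50 virus for 2 h at 37 °C in 5% CO2, and the inoculum was removed. Two-fold serial compound dilutions in DMEM with 1.5 µg/mL trypsin were added and incubated 48 h at 34 °C. CPE percentage was scored by microscope and EC50 fitted by non-linear regression.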
(In general: Protection from cytopathic effect is a common read-out in antiviral testing.)

The test system of data set [2] is Influenza A virus. Kind of data set: Antiviral activity against Influenza A virus (A/WSN/33) by CCK-8 reagent based assay. It counts as functional, organism-based. The conditions noted are these: A/WSN/1933(H1N1). A general note: Tetrazolium dyes change colour on reduction, which living cells bring about.
The test system of data set [3] is Influenza A virus. Kind of data set: Antiviral activity against Influenza A virus (A/HK/68) by CCK-8 reagent based assay. It counts as functional, organism-based.
Data set [4] is described as follows: Cytotoxicity against MDCK cells assessed as change in cell morphology after 48 hrs by microscopic analysis. It is filed as cell-based, Canis lupus familiaris. The conditions noted are these: dog. Put shortly: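 MDCK monolayers (5×10^4 cells/well, 24 h) were rinsed twice with PBS and exposed to two-fold serial compound dilutions in DMEM for 48 h. Wells were examined by microscope. The concentration giving minimal change in cell morphology was taken as the minimum cytotoxic concentration (MCC).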

Data set [5] concerns Influenza A virus. Put plainly: Antiviral activity against Influenza A virus (A/WSN/33 (H1N1)) infected in MDCK cells assessed as reduction in virus-induced cytopathic effect after 48 hrs by microscopic analysis. The conditions noted are these: A/WSN/1933(H1N1). It is filed as functional, organism-based. Put shortly:
as §1

The test system of data set [6] is Influenza A virus. Put plainly: Antiviral activity against Influenza A virus (A/PR/8/34 (H1N1)) infected in MDCK cells assessed as reduction in virus-induced cytopathic effect after 48 hrs by microscopic analysis. It counts as functional, organism-based. The note with it: A/Puerto Rico/8/1934(H1N1). Put shortly: as §1
The test system of data set [7] is Influenza A virus. Put plainly: Antiviral activity against Influenza A virus (A/HK/68(H3N2)) infected in MDCK cells assessed as reduction in virus-induced cytopathic effect after 48 hrs by microscopic analysis. It is filed as functional, organism-based. The method, boiled down:
as §1

A further data set has as its system H3N2 subtype. Kind of data set: Antiviral activity against Influenza A virus (A/Aichi/2/68 (H3N2)) infected in MDCK cells assessed as reduction in virus-induced cytopathic effect after 48 hrs by microscopic analysis. The conditions noted are these: A/Aichi/2/1968(H3N2). It counts as functional, organism-based. Put shortly: as §1
Data set [8] has as its system Influenza A virus. Put plainly: Antiviral activity against Influenza A virus (A/duck/Guangdong/1/1996 (H7N3)) infected in MDCK cells assessed as reduction in virus-induced cytopathic effect after 48 hrs by microscopic analysis. It counts as functional, organism-based. The method, boiled down: as §1
Data set [9] has as its system Influenza A virus. Put plainly: Antiviral activity against Influenza A virus (A/duck/HK/Y280/97 (H9N2)) infected in MDCK cells assessed as reduction in virus-induced cytopathic effect after 48 hrs by microscopic analysis. It counts as functional, organism-based. Put shortly: as §1
For data set [10], the system named is Influenza A virus. Put plainly: Antiviral activity against Influenza A virus (A/California/07/2009(H1N1)) infected in human A549 cells assessed as reduction in plaque area after 3 days post infection by crystal violet-staining based assay. The note with it: A549, 72 h. It counts as functional, organism-based. The method, boiled down: (§2)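 A549 monolayers were infected at 0.01 MOI for 1 h at 37 °C, then washed twice with PBS. Cells were overlaid with 1% agar DMEM containing compound, 2 µg/mL trypsin and 0.3% BSA. Two to three days post-infection, monolayers were fixed and stained with 0.1% crystal violet.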

In data set [11] the test system is Influenza A virus. Put plainly: Antiviral activity against Influenza A virus (A/Texas/04/2009(H1N1)) infected in human A549 cells assessed as reduction in plaque area after 3 days post infection by crystal violet-staining based assay. It counts as functional, organism-based. The note with it: A549, 72 h. The method, boiled down:
as §2

The subject of data set [12] is Influenza A virus. Kind of data set: Antiviral activity against Influenza A virus (A/PR/8/34 (H1N1)) infected in MDCK cells assessed as inhibition of virus yield dosed at -1 to 2 hrs post infection and measured after 24 hrs. It counts as functional, organism-based. The conditions noted are these: A/Puerto Rico/8/1934(H1N1). The method, boiled down: (§3)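 Confluent MDCK cells were infected with 100 TCID50 virus and adsorbed 1 h at 4 °C (adsorption defined as -1 h), then washed. Compound at 10 µM was present only during the stated interval, then washed out with PBS. Cells were kept in medium with 1.5 µg/mL TPCK-trypsin at 37 °C. After 24 h, plates were freeze-thawed and supernatant yield was titrated by TCID50.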

For data set [13], the target named is Hemagglutinin (Influenza A virus (A/Puerto Rico/8/1934(H1N1))) (UniProt P03452). Kind of data set: Inhibition of Influenza A virus A/PR/8/34 HA1 domain assessed as reduction in virus-induced aggregation of chicken erythrocytes at 0.75 to 1500 uM incubated for 1 hr with virus followed by transfer of compound-virus preparation to chicken erythrocytes solution measured after 40 mins. The method, boiled down: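 Two-fold serial compound dilutions in PBS were mixed with an equal volume of virus and incubated 1 h. The mixture was added to an equal volume of fresh 0.5% chicken red blood cells in Alsever's solution. After 40 min at room temperature, erythrocyte aggregation was read visually.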
Chain of Hemagglutinin (Influenza A virus (A/Puerto Rico/8/1934(H1N1))) (P03452 whole entry, the tested form may be a part): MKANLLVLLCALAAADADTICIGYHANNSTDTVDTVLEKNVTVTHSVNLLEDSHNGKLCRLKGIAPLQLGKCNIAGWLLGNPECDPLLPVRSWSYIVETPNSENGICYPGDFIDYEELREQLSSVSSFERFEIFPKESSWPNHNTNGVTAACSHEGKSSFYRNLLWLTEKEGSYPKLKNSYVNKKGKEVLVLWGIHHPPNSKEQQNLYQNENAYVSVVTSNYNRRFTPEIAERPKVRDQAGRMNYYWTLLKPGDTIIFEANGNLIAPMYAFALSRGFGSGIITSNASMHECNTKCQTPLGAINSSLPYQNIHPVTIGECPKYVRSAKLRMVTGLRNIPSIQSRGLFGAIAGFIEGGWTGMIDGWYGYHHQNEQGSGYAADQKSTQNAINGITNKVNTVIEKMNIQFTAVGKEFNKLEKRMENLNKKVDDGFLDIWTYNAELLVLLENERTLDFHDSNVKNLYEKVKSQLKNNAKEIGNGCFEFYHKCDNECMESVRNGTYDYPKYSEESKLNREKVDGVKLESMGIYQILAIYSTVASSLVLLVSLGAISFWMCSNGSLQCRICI

For data set [14] the target is unchanged. Kind of data set: Inhibition of Influenza A virus A/PR/8/34 HA2-mediated hemolysis preincubated with virus for 30 mins followed by chicken red blood cells addition measured after 30 mins by spectrophotometric analysis. The method, boiled down: (§4)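 Virus (100 µL) was incubated with two-fold serial compound dilutions in PBS for 30 min at 37 °C. An equal volume of chicken red blood cells in citric acid-sodium citrate (pH 5.0) was added and incubated 30 min at 37 °C, then centrifuged at 400 × g. Supernatant absorbance was read at 540 nm, with mock-infected background subtracted. IC50 is the concentration giving 50% hemolysis inhibition. Two independent experiments were run.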

The target in data set [15] is Hemagglutinin (Influenza A virus (strain A/Aichi/2/1968 H3N2)) (UniProt P03437). Kind of data set: (§5) Inhibition of Influenza A virus A/Aichi/2/68 (H3N2) HA2-mediated hemolysis preincubated with virus for 30 mins followed by chicken red blood cells addition measured after 30 mins by spectrophotometric analysis. The note with it: Influenza A virus (A/Aichi/2/1968(H3N2)). Put shortly:
as §4

In a further data set the target is Hemagglutinin (Influenza A virus (strain A/Aichi/2/1968 H3N2), UniProt P03437). The data set is described as §5. More on the design: species or system Influenza A virus (A/Aichi/2/1968(H3N2)). The method, boiled down:
as §4

Data set [16] deals with Influenza A virus. Put plainly: Antiviral activity against Influenza A virus (A/PR/8/34 (H1N1)) infected in MDCK cells assessed as inhibition of virus yield dosed at 0 to 2 hrs post infection and measured after 24 hrs. It counts as functional, organism-based. The note with it: A/Puerto Rico/8/1934(H1N1). The method, boiled down:
as §3

The source made the active and inactive calls.

For `C[C@@H]1C2CC(C[C@H]1NCc1sccc1C1CC1)C2(C)C` (single isomer, unassigned), the EC50 in the data set with Influenza A virus [1] was 300 nM; in the data set with Influenza A virus [5], 1480 nM; in the data set on Influenza A virus [6] it was 2230 nM; with Influenza A virus [7], 5380 nM; with H3N2 subtype, 4550 nM; in the data set with Influenza A virus [8], 4580 nM. Besides, the EC50 was determined as 6790 nM with Influenza A virus [9], 340 nM with Influenza A virus [10] and 100 nM with Influenza A virus [11]. Also, the outcome in the data set with Influenza A virus [2] and in the data set on Influenza A virus [3] was Active. The MCC at 48 h in [4] is 25 µM. Also, the inhibition entry with Influenza A virus [12] and with Influenza A virus [16] was “Active” in each case. In data set [13], the inhibition entry is “inactive”. Also, the inhibition result in [14] and in data set [15] was “Dose-dependent effect” throughout. On Hemagglutinin, the IC50 came out at 1230 nM.
